Source: ChEMBL document CHEMBL1671838, “Discovery of MK-1220: A Macrocyclic Inhibitor of Hepatitis C Virus NS3/4A Protease with Improved Preclinical Plasma Exposure” (ACS Med Chem Lett, 2011)

Assays:
Hepatitis C virus [1] = assay: Antiviral activity against HCV1b con1 infected in human HuH7 cells assessed as inhibition of viral replication after 24 hrs in presence of 10% fetal bovine serum; format: functional, organism-based, Hepacivirus hominis; conditions: Con1, Huh-7, 24 h
In short: (§1)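 Cell-based HCV replicon assay giving IC50. Genotype 1b replicon run with 10% fetal bovine serum or with 50% normal human serum. Genotype 2a replicon run with 10% FBS.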

[2] = Half life in rhesus monkey at 1 mg/kg, iv; conditions: in vivo
[3] = Half life in Beagle dog at 2 mg/kg, iv; format: ADME, organism-based, Canis lupus familiaris; parameters: dose 2 mg/kg, route intravenous; conditions: in vivo
In short: (§2)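 IV PK: 2 mg/kg dosed intravenously in DMSO to rat (n = 4) and dog (n = 2).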

[4] = Drug level in Beagle dog liver at 5 mg/kg, po after 2 hrs; format: ADME, organism-based, Canis lupus familiaris; parameters: dose 5 mg/kg, route oral; conditions: read-out: Drug uptake
In short: (§3)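 Oral PK study: 5 mg/kg PO in 10% Tween. Rat n = 3, dog n = 2. Plasma exposure was measured in both species, and dog liver levels were measured at 2 h and 26 h after dosing.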

[5] = AUC in Sprague-Dawley rat at 5 mg/kg, po; format: ADME, organism-based; parameters: dose 5 mg/kg, route oral; conditions: plasma; in short: as §3
[6] = Clearance in Beagle dog at 2 mg/kg, iv; format: ADME, organism-based, Canis lupus familiaris; parameters: dose 2 mg/kg, route intravenous; conditions: in vivo; in short: as §2
[7] = Clearance in Sprague-Dawley rat at 2 mg/kg, iv; format: ADME, organism-based; parameters: dose 2 mg/kg, route intravenous; conditions: in vivo; in short: as §2
[8] = Drug level in Beagle dog liver at 5 mg/kg, po after 26 hrs; format: ADME, organism-based, Canis lupus familiaris; parameters: dose 5 mg/kg, route oral; conditions: read-out: Drug uptake
In short: (§4)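 Single oral dose of 5 mg/kg in 10% Tween vehicle; n = 3 for rat and n = 2 for dog. Liver drug concentration was measured at 24 h in rat and at 26 h in dog.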

[9] = AUC in rhesus monkey at 5 mg/kg, po; format: ADME, organism-based, Macaca mulatta; parameters: dose 5 mg/kg, route oral; conditions: plasma
In short: (§5)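 Rhesus monkey oral PK: 5 mg/kg PO in 10% Tween, n = 2.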

[10] = Drug level in Sprague-Dawley rat liver at 5 mg/kg, po after 4 hrs; format: ADME, organism-based; parameters: dose 5 mg/kg, route oral; conditions: read-out: Drug uptake
In short: (§6)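 Rat PK screen: 5 mg/kg given orally in PEG400, n = 2; plasma AUC calculated from a 4 h experiment, and liver concentration measured at 4 h after dosing.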

[11] = Bioavailability in Beagle dog at 2 mg/kg, iv and 5 mg/kg, po; format: ADME, organism-based, Canis lupus familiaris; conditions: in vivo
In short: (§7)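 Bioavailability derived from IV dosing at 2 mg/kg in DMSO (rat n = 4, dog n = 2) and PO dosing at 5 mg/kg in 10% Tween (rat n = 3, dog n = 2).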

[12] = Clearance in rhesus monkey at 1 mg/kg, iv; conditions: in vivo
[13] = Selectivity ratio Ki for HCV NS3/4A protease to Ki for trypsin
[14] = Drug level in Sprague-Dawley rat liver at 5 mg/kg, po after 24 hrs; format: ADME, organism-based; parameters: dose 5 mg/kg, route oral; conditions: read-out: Drug uptake; in short: as §4
[15] = Cmax in Sprague-Dawley rat at 5 mg/kg, po; format: ADME, organism-based; parameters: dose 5 mg/kg, route oral; conditions: in vivo; in short: as §3
Hepatitis C virus [16] = assay: Antiviral activity against HCV1b con1 infected in human HuH7 cells assessed as inhibition of viral replication after 24 hrs in presence of 50% normal human serum; format: functional, organism-based, Hepacivirus hominis; conditions: Con1, Huh-7, 24 h; in short: as §1
[17] = Bioavailability in Sprague-Dawley rat at 2 mg/kg, iv and 5 mg/kg, po; format: ADME, organism-based; conditions: in vivo; in short: as §7
[18] = Inhibition of HCV NS3/4A protease expressed Escherichia coli after 1 hr by time-resolved fluorescence assay; parameters: species or system Hepacivirus hominis
In short: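 Binding assay against genotype 1b HCV NS3/4A protease, read by time-resolved fluorescence; potency expressed as Ki.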

[19] = AUC in Sprague-Dawley rat plasma at 5 mg/kg, po after 4 hrs; format: ADME, organism-based; parameters: time < 4 hr, dose 5 mg/kg, route oral; in short: as §6
[20] = Half life in Sprague-Dawley rat at 2 mg/kg, iv; format: ADME, organism-based; parameters: dose 2 mg/kg, route intravenous; conditions: in vivo; in short: as §2
[21] = Cmax in rhesus monkey at 5 mg/kg, po; format: ADME, organism-based, Macaca mulatta; parameters: dose 5 mg/kg, route oral; conditions: in vivo; in short: as §5
[22] = AUC in Beagle dog at 5 mg/kg, po; format: ADME, organism-based, Canis lupus familiaris; parameters: dose 5 mg/kg, route oral; conditions: plasma; in short: as §3
[23] = Selectivity ratio Ki for HCV NS3/4A protease to Ki for chymotrypsin
Hepatitis C virus [24] = assay: Antiviral activity against HCV2a infected in human HuH7 cells assessed as inhibition of viral replication after 24 hrs in presence of 10% fetal bovine serum; format: functional, organism-based, Hepacivirus hominis; conditions: genotype 2a, Huh-7, 24 h; in short: as §1
[25] = Cmax in Beagle dog at 5 mg/kg, po; format: ADME, organism-based, Canis lupus familiaris; parameters: dose 5 mg/kg, route oral; conditions: in vivo; in short: as §3
[26] = Bioavailability in rhesus monkey at 1 mg/kg, iv and 5 mg/kg, po; conditions: in vivo

With C=C[C@@H]1C[C@]1(NC(=O)[C@@H]1C[C@@H]2CN1C(=O)[C@H](C1CCCCC1)NC(=O)OCC(C)(C)CCCc1cc3c(nccc3cc1OC)O2)C(=O)NS(=O)(=O)C1CC1 the IC50 (Hepatitis C virus [1]) was 4 nM, the half-life [2] was 1.3 h and the half-life [3] was 2.5 h. For the same compound, the concentration at 2 h [4] was 54 µM, the AUC [5] was 12.1 µM·h and the clearance [6] was 3.6 mL/min/kg. It also gave a clearance [7] of 3.4 mL/min/kg, a concentration at 26 h [8] of 10.3 µM and an AUC [9] of 1.2 µM·h. For the same compound, the concentration at 4 h [10] was 23 µM, the bioavailability [11] was 41% and the clearance [12] was 8.3 mL/min/kg. For the same compound, the Ratio Ki [13] was greater than 50000, the concentration at 24 h [14] was 9.9 µM and the Cmax [15] was 4.4 µM. The IC50 (Hepatitis C virus [16]) was 11 nM, the bioavailability [17] was 37% and the Ki [18] was 0.02 nM. The AUC at 4 h [19] was 11.8 µM·h, the half-life [20] was 5.7 h and the Cmax [21] was 0.3 µM. It also gave an AUC [22] of 12.4 µM·h, a Ratio Ki [23] greater than 50000 and an IC50 (Hepatitis C virus [24]) of 5 nM. It also gave a Cmax [25] of 4 µM and a bioavailability [26] of 9%.
